In brackets after ≈: the same amount, converted by molar mass.
Columns and labels:
Human rhinovirus sp. [1] = test: In vitro concentration required to achieve 50% protection of HeLa cells from HRV-14 induced cytopathic effect; type: functional, organism-based
Outline: (§1)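 HeLa-Ohio cells (20 000/well) are seeded in D-MEM with 2% FCS, 30 mM MgCl2 and 15 µg/mL DEAE-dextran, then grown overnight at 37 °C, 5% CO2, to a subconfluent monolayer. Compound dilutions (from 200× DMSO stocks) are added with HRV at 200–2000 PFU/monolayer, dosed to give full CPE in 72 h. Plates are held at 33 °C and viability is read by MTT. EC50 is the concentration giving 50% protection.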

HeLa [2] = test: In vitro concentration required to achieve 50% protection of HeLa cells from HRV-2 induced cytopathic effect; type: functional, cell-based; conditions: Homo sapiens; outline: as §1
HeLa [3] = test: In vitro concentration required to reduce the viability of mock-infected HeLa cells by 50%; type: functional; conditions: Homo sapiens
Outline: (§2)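 Cytotoxicity run alongside the antiviral assay on mock-infected HeLa-Ohio cells. Compounds are taken from 200× DMSO stocks and serially diluted in maintenance medium. Cells are incubated 72 h at 37 °C and viability is read by MTT. CC50 is the concentration that reduces viability by 50%.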

Human rhinovirus sp. [4] = test: In vitro concentration which inhibits 80% of serotypes tested; type: functional
Outline: (§3)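 CPE-inhibition MTT assay in HeLa-Ohio cells (30 mM MgCl2, 15 µg/mL DEAE-dextran, 2% FCS), infected at 200–2000 PFU/monolayer and incubated at 33 °C. MIC80 is the concentration inhibiting 80% of the serotypes tested.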

Human rhinovirus sp. [5] = test: Compound concentration which inhibits 80% of serotypes tested, was reported.; type: functional; outline: as §3
HeLa [6] = test: Compound concentration required to reduce the viability of mock-infected HeLa cells by 50%, was reported.; type: functional; conditions: Homo sapiens; outline: as §2
HeLa [7] = test: In vitro concentration required to reduce the viability of mock-infected HeLa cells by 50%, was reported.; type: functional; conditions: Homo sapiens; outline: as §2

Row | Structure (SMILES) | EC50 (Human rhinovirus sp. [1]) [µM] | EC50 (HeLa [2]) [µM] | MIC80 (Human rhinovirus sp. [4]) [µM] | MIC80 (Human rhinovirus sp. [5]) [µM] | CC50 (HeLa [3]) [µM] | CC50 (HeLa [6]) [µM] | CC50 (HeLa [7]) [µM]
1 | O=C(CCCCOc1ccc(C2=NCCO2)cc1)c1ccc[nH]1 | 8.01 | 3.2 | > 32 |  | > 320 |  | 
2 | Clc1ccc(CCCCCOc2ccc(C3=NCCO3)cc2)s1 | 2.85 | 2.57 | 21.4 (≈ 7.5 µg/mL) |  | 71 |  | 
3 | c1ccn(CCCCCOc2ccc(C3=NCCO3)cc2)c1 | > 31.9 | 1.43 | 15.9 (≈ 4.75 µg/mL) |  | 159 |  | 
4 | CCOC(=O)c1ccc(OCCCCC(=O)c2cc(C)[nH]c2C)cc1 | 18.9 | 1.17 | > 29 |  | 204 |  | 
5 | Cc1ccc(CCCCCOc2ccc(C3=NCCO3)cc2)s1 | 11.5 | 2.58 | > 30.4 |  | > 303 |  | 
6 | Cc1cc(C(=O)CCCCOc2ccc(C3=NCCO3)cc2)c(C)n1C | 11.3 | > 28.2 | > 28.2 |  | 141 |  | 
7 | Cc1csc(C(=O)CCCCOc2ccc(C3=NCCO3)cc2)c1 | 0.87 | 2.91 | 14.6 (≈ 5.01 µg/mL) |  | 73 |  | 
8 | Cc1cc(C(=O)CCCCOc2ccc(C3=NCCO3)cc2)c(C)[nH]1 | > 29.4 | > 29.4 | > 29.4 |  | 205 |  | 
9 | CCOC(=O)c1ccc(OCCCCCc2ccc(Cl)s2)cc1 | 9.15 | 1.84 | 18.3 (≈ 6.45 µg/mL) |  | > 284 |  | 
10 | CCOC(=O)c1ccc(OCCCCC(=O)c2cc(C)n(C)c2C)cc1 | 16.8 | 2.28 | > 28 |  | 56 |  | 
11 | c1cc(C2=NCCO2)ccc1OCCCCCN1CCCC1 | > 33.1 | > 33.1 | > 33.1 |  | 165 |  | 
12 | Cn1cccc1C(=O)CCCCOc1ccc(C2=NCCO2)cc1 | 3.68 | > 30.7 | > 30.7 |  |  |  | > 306
13 | CCOC(=O)c1ccc(OCCCCC(=O)c2cc(C=O)n(C)c2)cc1 | 1.96 | 0.67 |  | 8.4 (≈ 3 µg/mL) |  | 56 | 
14 | Cc1ccsc1C(=O)CCCCOc1ccc(C2=NCCO2)cc1 | 1.46 | 29.2 | > 29.1 |  | 291 |  | 
15 | O=C(CCCCOc1ccc(C2=NCCO2)cc1)c1cc[nH]c1 | > 32 | > 32 | > 32 |  | > 320 |  | 
16 | Cn1cc(C(=O)CCCCOc2ccc(C3=NCCO3)cc2)cc1C=O | > 28.2 | > 28.2 |  | > 28.2 |  | > 282 | 
17 | Cc1cc(CCCCCCCOc2ccc(C3=NCCO3)cc2)on1 [DISOXARIL] | 1.76 | 2.35 |  | 3.51 (≈ 1.2 µg/mL) |  | 37 | 

Continued, in another order:

Row | EC50 (Human rhinovirus sp. [1]) [µM] | EC50 (HeLa [2]) [µM] | MIC80 (Human rhinovirus sp. [4]) [µM] | MIC80 (Human rhinovirus sp. [5]) [µM] | Structure (SMILES) | CC50 (HeLa [3]) [µM] | CC50 (HeLa [6]) [µM] | CC50 (HeLa [7]) [µM]
18 | 2.42 | 0.91 |  |  | CCOC(=O)c1ccc(OCCCCC(=O)c2ccc(C)o2)cc1 | 65 |  | 
19 | 0.54 | 0.08 | 2.18 (≈ 0.8 µg/mL) |  | CCOC(=O)c1ccc(OCCCCC(=O)c2ccc(Cl)s2)cc1 | 273 |  | 
20 | > 30.9 | > 30.9 |  | > 30.9 | Cn1cc(C(=O)CCCCOc2ccc(C(=O)O)cc2)cc1C=O |  | > 303 | 
21 | 0.13 | 0.81 | > 27.1 |  | O=C(CCCCOc1ccc(C2=NCCO2)cc1)c1ccc(Cl)s1 | > 271 |  | 
22 | > 31.4 | > 31.4 | > 31.4 |  | Cc1csc(C(=O)CCCCOc2ccc(C(=O)O)cc2)c1 | > 314 |  | 
23 | > 31.4 | > 31.4 | > 31.4 |  | Cc1ccc(C(=O)CCCCOc2ccc(C(=O)O)cc2)s1 | > 314 |  | 
24 | 0.14 | 1.31 | 9.04 (≈ 3.1 µg/mL) |  | Cc1ccc(C(=O)CCCCOc2ccc(C3=NCCO3)cc2)s1 | 146 |  | 
25 | > 30.1 | 10.6 | > 30.1 |  | CCOC(=O)c1ccc(OCCCC(=O)c2ccc(C)s2)cc1 | > 301 |  | 
26 | > 31.4 | > 31.4 | > 31.4 |  | Cc1ccsc1C(=O)CCCCOc1ccc(C(=O)O)cc1 | > 314 |  | 
27 | 22.7 | 15.2 | > 30.3 |  | Cc1ccc(C(=O)CCCOc2ccc(C3=NCCO3)cc2)s1 |  |  | 
28 | > 30.6 | > 30.6 | > 30.6 |  | Cc1ccc(C(=O)CCCCOc2ccc(C(=O)NCCO)cc2)o1 | > 305 |  | 
29 | 5.78 | 2.89 |  |  | CCOC(=O)c1ccc(OCCCCC(=O)c2cc(C)cs2)cc1 | > 289 |  | 
30 | 7.16 | 1.59 | 14.3 (≈ 4.76 µg/mL) |  | CCOC(=O)c1ccc(OCCCCCc2ccc(C)s2)cc1 | 301 |  | 
31 | 13.3 | 11 | 19.5 (≈ 6.14 µg/mL) |  | CCOC(=O)c1ccc(OCCCCC(=O)c2cc[nH]c2)cc1 | > 317 |  | 
32 | 0.29 | 0.06 | 2.31 (≈ 0.8 µg/mL) |  | CCOC(=O)c1ccc(OCCCCC(=O)c2ccc(C)s2)cc1 | > 289 |  | 
33 | > 29.5 | > 29.5 | > 29.5 |  | O=C(O)c1ccc(OCCCCC(=O)c2ccc(Cl)s2)cc1 | > 295 |  | 
34 | > 28.9 | 6.94 | 20.8 (≈ 7.21 µg/mL) |  | CCOC(=O)c1ccc(OCCCCC(=O)c2sccc2C)cc1 | 202 |  | 

Reference: ChEMBL document CHEMBL1128705, “[[[(Thienylcarbonyl)alkyl]oxy]phenyl]- and [[[(pyrrylcarbonyl)alkyl]oxy]phenyl]oxazoline derivatives with potent and selective antihuman rhinovirus activity” (J Med Chem, 1995)
